The nature of test [1]: Agonist activity at human H2R-C17Y-A271D Gsalphas mutant containing human H2 receptor E2 loop expressed in Sf9 cells by steady state GTPase activity assay. The class given is functional. The essentials: (§1)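 Mutant H2R-Gsαs fusion proteins in Sf9 membranes were tested by steady-state GTPase hydrolysis: 1.0 mM MgCl2, 100 nM GTP, AppNHp/creatine phosphate regeneration, pH 7.4 Tris, 20 min at 25 °C with [γ-32P/33P]GTP, charcoal separation of Pi.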

Test [2] addresses T1, Histamine H2 receptor (Homo sapiens, UniProt P25021). The test is described as follows: Intrinsic agonist activity at human H2R-Gsalphas expressed in Sf9 cells by steady state GTPase activity assay relative to histamine. The class given is functional. The essentials:
(§2)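 Steady-state GTPase assay with Sf9 membranes (5–20 µg protein) expressing hH2R- or gpH2R-Gsαs, in 50 mM Tris-HCl pH 7.4. Mix: 1.0 mM MgCl2, 100 µM EDTA, 100 nM GTP, 100 µM AppNHp, 5 mM creatine phosphate, creatine kinase, 0.2% BSA, ligand 0.1 nM–10 µM. After 2 min at 25 °C, [γ-32P]GTP or [γ-33P]GTP was added and reacted 20 min at 25 °C. Charcoal stop; released Pi counted. Emax referenced to histamine (1.0). Two to six experiments, duplicate.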

For test [3], the target named is Histamine H2 receptor (Cavia porcellus) (UniProt P47747). The test is described as follows: Intrinsic agonist activity at guinea pig H2R-Gsalphas expressed in Sf9 cells by steady state GTPase activity assay relative to histamine. The class given is functional. The essentials:
as §2

Test [4] has the same target. The test is described as follows: Intrinsic agonist activity at H2R in spontaneously beating guinea pig right atrium assessed as increase in heart rate relative to histamine. The class given is functional, tissue-based. As to conditions: Cardiac atrium. The essentials:
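Isolated spontaneously beating guinea pig right atrium. Ligand stocks (10 mM) and dilutions were made in fresh bath fluid. Tissue was washed for 30 min and equilibrated for 15 min. […] Emax is relative to maximal histamine heart-rate increase. Three to five experiments.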

Test [5] can be described thus: Agonist activity at guinea pig H2R hE2 loop Gsalphas mutant containing human H2 receptor E2 loop expressed in Sf9 cells by steady state GTPase activity assay. The class given is functional. As to conditions: Cavia porcellus. The essentials: as §1
Test [6] has as its target T2, Histamine H4 receptor (Homo sapiens, UniProt Q9H3N8). The test is described as follows: Agonist activity at human H4R-RGS19 Galphai2 Gbeta1gamma2 expressed in Sf9 cells by steady state GTPase activity assay relative to histamine. The format is functional. In a few lines: (§3)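 Sf9 membranes coexpressing hH4R-RGS19 with Gαi2 and Gβ1γ2 were assayed for GTP hydrolysis with 5.0 mM MgCl2 and 100 mM NaCl (final), 100 nM GTP, 50 mM Tris-HCl pH 7.4. Ligands spanned 0.1 nM–1 mM. Preincubation was 2 min, then 20 min at 25 °C with [γ-32P]GTP or [γ-33P]GTP. Charcoal quench; Pi counted. Sigmoidal nonlinear regression; efficacy relative to histamine.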

Test [7] deals with T2, Histamine H4 receptor. The test is described as follows: Agonist activity at human H4R-RGS19 Galphai2 Gbeta1gamma2 expressed in Sf9 cells at 0.1 nM to 1 mM by steady state GTPase activity assay. The class given is functional. In a few lines: as §3
A further test addresses Histamine H3 receptor (Homo sapiens, UniProt Q9Y5N1). The test is described as follows: Agonist activity at human H3R-Galphai2-Gbeta1gamma2-RGS4 expressed in Sf9 cells 0.1 nM to 1 mM by steady state GTPase activity assay. The class given is functional.
In test [8] the target is T1, Histamine H2 receptor. The test is described as follows: Agonist activity at human H2R-Gsalphas expressed in Sf9 cells at 0.1 nM to 10 uM by steady state GTPase activity assay.
Test [9] concerns the target T1, Histamine H2 receptor. The test is described as follows: Potency index, ratio of pEC50 for compound to pEC50 for histamine at human H2R-Gsalphas expressed in Sf9 cells at 0.1 nM to 10 uM by steady state GTPase activity assay. The essentials: (§4)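 Sf9 membranes expressing human or guinea pig H2R-Gsαs fusion protein, 1.0 mM MgCl2, ATP, 100 nM GTP, AppNHp, creatine phosphate/kinase, BSA, Tris pH 7.4. Agonists 0.1 nM–10 μM, [γ-32P/33P]GTP hydrolysis 20 min at 25 °C, Pi counted. Curves fit by sigmoidal nonlinear regression. Potency given relative to histamine (set to 1.0). Two to six independent experiments in duplicate.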

Test [10] deals with Histamine H2 receptor (Cavia porcellus, UniProt P47747). The test is described as follows: Agonist activity at guinea pig H2R-Gsalphas expressed in Sf9 cells at 0.1 nM to 10 uM by steady state GTPase activity assay. The format is functional. In a few lines:
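Steady-state GTPase assay with Sf9 membranes (5–20 µg protein) expressing hH2R- or gpH2R-Gsαs, in 50 mM Tris-HCl pH 7.4. Mix: 1.0 mM MgCl2, 100 µM EDTA, 100 nM GTP, 100 µM AppNHp, 5 mM creatine phosphate, creatine kinase, 0.2% BSA, ligand 0.1 nM–10 µM. After 2 min at 25 °C, [γ-32P]GTP or [γ-33P]GTP was added and reacted 20 min at 25 °C. Charcoal stop; released Pi counted. Two to six experiments, duplicate.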

Test [11] addresses Histamine H2 receptor (Cavia porcellus) (UniProt P47747). The test is described as follows: Potency index, ratio of pEC50 for compound to pEC50 for histamine at guinea pig H2R-Gsalphas expressed in Sf9 cells at 0.1 nM to 10 uM by steady state GTPase activity assay. In a few lines:
as §4

Test [12] is described as follows: Selectivity index, ratio of EC50 for human H2R-Gsalphas to EC50 for guinea pig H2R-Gsalphas by steady state GTPase activity assay.
Test [13] concerns the target Histamine H1 receptor (Homo sapiens) (UniProt P35367). The test is described as follows: Antagonist activity at human H1R-RGS4 expressed in Sf9 cells by steady state GTPase activity assay. The format is functional. In a few lines:
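Sf9 membranes (5–20 μg protein) co-expressing human H1R with RGS4. Reaction with 1.0 mM MgCl2, 100 μM ATP, 100 nM GTP, AppNHp, creatine phosphate/kinase, 0.2% BSA, 50 mM Tris-HCl pH 7.4. Histamine 100 nM with test ligand 10 nM–1 mM. [γ-32P/33P]GTP added, 20 min at 25 °C. Charcoal stop, released Pi counted. pKB from sigmoidal nonlinear fits.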

In test [14] the target is Histamine H2 receptor (Cavia porcellus) (UniProt P47747). The test is described as follows: Agonist activity at H2R in spontaneously beating guinea pig right atrium assessed as increase in heart rate in presence of 100 uM H2R antagonist cimetidine. The class given is functional, tissue-based. As to conditions: Cardiac atrium.
Chain of Histamine H2 receptor (Cavia porcellus) (P47747 whole entry): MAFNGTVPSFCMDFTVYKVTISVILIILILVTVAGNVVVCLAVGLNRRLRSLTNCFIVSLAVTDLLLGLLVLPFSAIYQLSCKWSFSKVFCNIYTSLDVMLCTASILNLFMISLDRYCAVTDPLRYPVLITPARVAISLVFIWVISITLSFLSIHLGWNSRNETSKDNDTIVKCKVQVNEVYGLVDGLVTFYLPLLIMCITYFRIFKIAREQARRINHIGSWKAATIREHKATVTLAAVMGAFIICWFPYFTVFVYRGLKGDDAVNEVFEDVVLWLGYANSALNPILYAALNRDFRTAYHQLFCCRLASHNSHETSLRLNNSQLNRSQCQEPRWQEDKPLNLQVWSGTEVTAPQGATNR

This is an account of results in ChEMBL document CHEMBL2163257 (J Med Chem, 2012).

For orientation: pKb means the Kb on a negative log10 scale, so that one unit is a factor of ten. High values mean a small Kb, low ones a large Kb.

Active and inactive are the calls of the source. No cut-off for these calls is given here. A value given as a limit tells only on which side of the number the result lay.

Chain of Histamine H3 receptor (Q9Y5N1 whole entry): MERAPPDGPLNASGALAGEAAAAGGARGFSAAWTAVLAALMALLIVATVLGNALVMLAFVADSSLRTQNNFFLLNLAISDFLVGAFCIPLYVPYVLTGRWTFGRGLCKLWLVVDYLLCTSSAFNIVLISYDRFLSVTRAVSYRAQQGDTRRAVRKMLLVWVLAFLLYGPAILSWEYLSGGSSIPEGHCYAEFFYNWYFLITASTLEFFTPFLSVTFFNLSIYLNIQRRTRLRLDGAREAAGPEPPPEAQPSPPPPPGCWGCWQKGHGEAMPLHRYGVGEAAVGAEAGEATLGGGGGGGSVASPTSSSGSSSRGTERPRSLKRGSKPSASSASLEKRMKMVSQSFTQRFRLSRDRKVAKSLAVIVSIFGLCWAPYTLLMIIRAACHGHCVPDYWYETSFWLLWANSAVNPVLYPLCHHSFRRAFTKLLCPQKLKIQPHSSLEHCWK
T1 sequence (P25021 whole entry): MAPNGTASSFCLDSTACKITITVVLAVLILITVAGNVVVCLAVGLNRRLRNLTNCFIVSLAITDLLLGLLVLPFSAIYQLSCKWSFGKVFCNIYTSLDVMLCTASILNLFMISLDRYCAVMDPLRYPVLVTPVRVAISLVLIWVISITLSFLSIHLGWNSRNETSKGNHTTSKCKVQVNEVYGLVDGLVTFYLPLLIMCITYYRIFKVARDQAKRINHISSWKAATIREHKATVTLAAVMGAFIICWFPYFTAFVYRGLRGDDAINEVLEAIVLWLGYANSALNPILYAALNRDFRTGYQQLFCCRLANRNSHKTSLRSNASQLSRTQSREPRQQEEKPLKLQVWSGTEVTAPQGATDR
T2 sequence (Q9H3N8 whole entry): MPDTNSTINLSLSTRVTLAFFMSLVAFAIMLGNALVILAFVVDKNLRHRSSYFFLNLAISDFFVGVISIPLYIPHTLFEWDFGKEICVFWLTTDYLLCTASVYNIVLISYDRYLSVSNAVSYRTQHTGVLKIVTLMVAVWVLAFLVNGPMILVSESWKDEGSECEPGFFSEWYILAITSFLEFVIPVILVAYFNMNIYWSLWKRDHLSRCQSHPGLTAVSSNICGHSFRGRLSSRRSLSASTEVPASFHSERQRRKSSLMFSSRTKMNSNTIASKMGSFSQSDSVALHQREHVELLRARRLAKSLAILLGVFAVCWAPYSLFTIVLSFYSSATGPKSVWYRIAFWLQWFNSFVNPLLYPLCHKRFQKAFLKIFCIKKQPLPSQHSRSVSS
Chain of Histamine H2 receptor (Cavia porcellus, UniProt P47747) (P47747 whole entry): as the sequence (P47747 whole entry) above
Chain of Histamine H1 receptor (Homo sapiens) (P35367 whole entry): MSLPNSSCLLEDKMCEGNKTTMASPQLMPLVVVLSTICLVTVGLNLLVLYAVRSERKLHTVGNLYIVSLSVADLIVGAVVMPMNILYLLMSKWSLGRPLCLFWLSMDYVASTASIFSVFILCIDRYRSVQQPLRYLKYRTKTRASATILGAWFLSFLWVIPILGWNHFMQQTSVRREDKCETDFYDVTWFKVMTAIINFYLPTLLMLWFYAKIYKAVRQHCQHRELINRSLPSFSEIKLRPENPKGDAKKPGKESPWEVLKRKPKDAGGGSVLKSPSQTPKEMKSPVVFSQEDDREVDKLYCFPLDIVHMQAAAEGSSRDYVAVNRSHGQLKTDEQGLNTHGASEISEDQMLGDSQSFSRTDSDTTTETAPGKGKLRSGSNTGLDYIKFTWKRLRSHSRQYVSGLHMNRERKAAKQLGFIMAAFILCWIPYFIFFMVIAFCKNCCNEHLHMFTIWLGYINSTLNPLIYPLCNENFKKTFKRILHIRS

As for `Cc1nc(N)sc1CCCN/C(N)=N/C(=O)CCCCCCC(=O)/N=C(\N)NCCCc1sc(N)nc1C`, the outcome in test [1] and in [5] was Active. The Intrinsic activity at Histamine H2 receptor [2] was determined as 0.62; in test [3] it was 0.81; in test [4], 0.64.

For the compound `N/C(=N\C(=O)CCCCC(=O)/N=C(\N)NCCCc1c[nH]cn1)NCCCc1c[nH]cn1`, the results for the Intrinsic activity (at Histamine H4 receptor [6]; on Histamine H2 receptor [2]; in test [3]) were 0.42, 0.68 and 1, respectively. The EC50 at Histamine H4 receptor [7] is 79.4 nM; on Histamine H3 receptor, more than 10000 nM.

For the compound `N/C(=N\C(=O)CCCCCCCCCCCCCCC(=O)/N=C(\N)NCCCc1c[nH]cn1)NCCCc1c[nH]cn1`, the EC50 on Histamine H4 receptor [7] was 339 nM; on Histamine H3 receptor, more than 1000 nM. Further, the results for the Intrinsic activity (on Histamine H2 receptor [2]; in test [3]) were 0.29 and 0.85, respectively.

For `Cc1nc(N)sc1CCN` [AMTHAMINE], the Intrinsic activity came out at 0.91 at Histamine H2 receptor [2], 1.04 in [3] and 0.95 in test [4].

Take `Cc1nc(N)sc1CCCN/C(N)=N/C(=O)CCCCCCCCC(=O)/N=C(\N)NCCCc1c[nH]cn1`: the Intrinsic activity at Histamine H4 receptor [6] came out at 0.52; at Histamine H2 receptor [2], 0.76; in test [3], 1.01. The result in test [1] and in test [5] was Active. Moreover, the EC50 was 8.51 nM on Histamine H4 receptor [7] and 2.88 nM on Histamine H3 receptor.

Regarding `Cc1nc(N)sc1CCCN/C(N)=N/C(=O)CCCCCCCCCCC(=O)/N=C(\N)NCCCc1sc(N)nc1C`, the results for the Intrinsic activity (at Histamine H2 receptor [2]; in test [3]; in [4]) were 0.46, 0.66 and 0.46, respectively.

`Cc1nc(N)sc1CCCN/C(N)=N/C(=O)CCCCCCCCC(=O)/N=C(\N)NCCCc1sc(N)nc1C`: the result in [1] and in test [5] was Active. Also, the Intrinsic activity on Histamine H2 receptor [2] was 0.53; in test [3], 0.79; in [4] it was 0.62.

`NC(=NCCCc1nnc[nH]1)NC(=O)CCCCCCCCC(=O)NC(N)=NCCCc1nnc[nH]1`: the EC50 at Histamine H2 receptor [8] was 151 nM.

Turning to `N/C(=N\C(=O)CCCCCCCCC(=O)/N=C(\N)NCCCc1ncn[nH]1)NCCCc1ncn[nH]1`, the Intrinsic activity on Histamine H2 receptor [2] came to 0.49; in test [3], 0.95.

As to `N/C(=N\C(=O)CCCCCCCCCCCCCCCCCCCCC(=O)/N=C(\N)NCCCc1c[nH]cn1)NCCCc1c[nH]cn1`, the Intrinsic activity in [3] amounted to 0.19.

Turning to `N/C(=N\C(=O)CCCCCCCCC(=O)/N=C(\N)NCCCc1c[nH]cn1)NCCCc1c[nH]cn1`, the Intrinsic activity on Histamine H4 receptor [6] came out at 0.44; at Histamine H2 receptor [2] it was 0.81; in [3] it was 0.98; in test [4] it was 0.91. Also, the outcome in test [1] and in [5] was Active. The EC50 on Histamine H4 receptor [7] was 8.51 nM; on Histamine H3 receptor, 1.78 nM.

Regarding `Cc1nc(N)sc1CCCN/C(N)=N/C(=O)CCCCCCCC(=O)/N=C(\N)NCCCc1sc(N)nc1C`, the Intrinsic activity was 0.48 on Histamine H2 receptor [2], 0.9 in test [3] and 0.71 in [4].

`N/C(=N\C(=O)CCCCCCCCCCCCCCC(=O)/N=C(\N)NCCCc1cnc(N)s1)NCCCc1cnc(N)s1`: the Intrinsic activity on Histamine H2 receptor [2] amounted to 0.14; in test [3], 0.59.

For the compound `N/C(=N\C(=O)CCCCCCC(=O)/N=C(\N)NCCCc1cnc(N)s1)NCCCc1cnc(N)s1`, the result in [1] and in [5] was Active. Besides, the Intrinsic activity on Histamine H2 receptor [2] is 0.79; in test [3], 1.

Take `N=C(NCCCc1cnc[nH]1)NC(=O)CCCCCCCCCCCCCCCCCCCCC(=O)NC(N)=NCCCc1cnc[nH]1`: the EC50 was more than 1000 nM at Histamine H4 receptor [7] and 447 nM at Histamine H3 receptor.

For the compound `N/C(=N\C(=O)CCCCCCC(=O)/N=C(\N)NCCCc1c[nH]cn1)NCCCc1c[nH]cn1`, the Intrinsic activity at Histamine H4 receptor [6] worked out at 0.51; at Histamine H2 receptor [2], 0.77; in test [3], 1.18. Further, the EC50 at Histamine H4 receptor [7] was 41.7 nM; on Histamine H2 receptor [8] it was 56.2 nM; at Histamine H2 receptor [10] (read-out: pEC50 (converted)) it was 3.24 nM; on Histamine H3 receptor, 4.17 nM. The Ratio on Histamine H2 receptor [9] came to 22.4; in test [11] it was 372. The Ratio EC50 in test [12] amounted to 17.4. In [13], this compound yielded a pKb of 6.7.

`Cc1nc(N)sc1CCCN/C(N)=N/C(=O)CCCCCCCCC(=O)/N=C(\N)NCCCc1cnc(N)s1`: the result in [1] and in test [5] was Active. For the same compound, the Intrinsic activity on Histamine H2 receptor [2] came out at 0.75; in [3], 0.89.

Take `N/C(=N\C(=O)CCCCCCCCCCCCCCCCCCCCC(=O)/N=C(\N)NCCCc1cnc(N)s1)NCCCc1cnc(N)s1`: the Intrinsic activity in test [3] turned out to be 0.36.

`Cc1nc(N)sc1CCCNC(=N)NC(=O)CCCCCCCCC(=O)NC(=N)NCCCc1sc(N)nc1C`: the EC50 at Histamine H2 receptor [10] (read-out: EC50) came to 0.39 nM.

Take `Cc1nc(N)sc1CCCN/C(N)=N/C(=O)CCCCC(=O)/N=C(\N)NCCCc1sc(N)nc1C`: the Intrinsic activity at Histamine H2 receptor [2] was 0.68; in test [3], 0.9; in test [4] it was 0.88. For the same compound, the %max in [14] was found to be 46%.

Take `Cc1nc(N)sc1CCCN/C(N)=N/C(=O)CCCCCCCCCCCCCCC(=O)/N=C(\N)NCCCc1sc(N)nc1C`: the result in test [1] and in test [5] was Active. Moreover, the figures for the Intrinsic activity (on Histamine H2 receptor [2]; in test [3]; in [4]) were 0.12, 0.51 and 0.53, respectively.

For `N/C(=N\C(=O)CCCCCCCCC(=O)/N=C(\N)NCCCc1cnc(N)s1)NCCCc1cnc(N)s1`, the result in test [1] and in test [5] was Active. Moreover, the Intrinsic activity on Histamine H2 receptor [2] was determined as 0.75; in test [3] it was 0.94.

`Cc1nc(N)sc1CCCN/C(N)=N/C(=O)CCc1ccccc1`: the Intrinsic activity on Histamine H2 receptor [2] is 0.79; in test [3], 0.76.

In the case of `Cc1nc(N)sc1CCCN/C(N)=N/C(=O)CCCCCCCCCCCCCCCCCCCCC(=O)/N=C(\N)NCCCc1sc(N)nc1C`, the Intrinsic activity in test [3] was found to be 0.58; in test [4], 0.62.
